Assay outcomes as filed in PubChem.
This is a sample that favours compounds with a hit; in the whole collection about 2.6% have one here.
IMP-1 inh-1 = IMP-1 metallo-beta-lactamase inhibitors, primary screen, biochemical, epi-absorbance readout, Pseudomonas aeruginosa enzyme | metallo-beta-lactamase IMP-1 (Pseudomonas aeruginosa) | purified IMP-1, nitrocefin hydrolysis, epi-absorbance fluorescence | inhibition, % at 5.6 µM | actives 0.45% (n = 290,000) | AID 1556, 2009;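 active = inhibition above the mean plus 3 SD of all compounds in the same screening run, cut at about 4.5% in these data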
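System: purified IMP-1; amount: IMP-1 0.2 nM before substrate addition; compound: single dose, 5.6 µM; times: 25 °C, 15 min preincubation, 25 min reaction; signal: Epi-absorbance via hydrolysed-nitrocefin quenching of white-plate fluorescence, 480/530 nm, EDTA stop; benchmarks: DMSO with and without IMP-1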
ASAP1 inh = inhibitors of human ASAP1 ArfGAP activity, primary screen, biochemical, fluorescence polarization; ASAP1-stimulated ARF1 GTP hydrolysis, GDP FP detection; Arf-GAP with SH3 domain, ANK repeat and PH domain-containing protein 1 (Homo sapiens), …; actives 0.19% (n = 360,000); inhibition, % at 16.5 µM; in the data active = inhibition above about 25%
PHOSPHO1 block = PubChem AID 1565; inhibition, % at 13.3 µM; actives 1.1% (n = 290,000); Phosphoethanolamine/phosphocholine phosphatase (Homo sapiens), Q8TCT1; recombinant PHOSPHO1, absorbance phosphatase assay; in the data active = inhibition above about 60%
VIM-2 inhibitor = VIM-2 metallo-beta-lactamase inhibitors, primary screen, biochemical, epi-absorbance readout, Pseudomonas aeruginosa enzyme. purified VIM-2, nitrocefin hydrolysis, epi-absorbance fluorescence. inhibition, % at 5.6 µM. actives 0.89% (n = 290,000);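 active = inhibition above the mean of all tested compounds plus 3 SD, cutoff set per screening run, cut at about 7.5% in these data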;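 note: red hydrolysis product quenches plate fluorescence so inhibitors raise well fluorescence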
ARFGAP1 inhibitor = inhibitors of rat ARFGAP1 GAP activity, primary screen, biochemical, fluorescence polarization, GDP tracer; Arfgap1-stimulated ARF1 GTP hydrolysis, GDP FP detection; inhibition, % at 16.5 µM; actives 0.26% (n = 360,000); AID 651572, 2012;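 active = inhibition above a per-plate limit, mean inhibition of low control wells plus 3 SD, cut at about 25% in these data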
Target sequence (Q62848 1-136 limits assumed): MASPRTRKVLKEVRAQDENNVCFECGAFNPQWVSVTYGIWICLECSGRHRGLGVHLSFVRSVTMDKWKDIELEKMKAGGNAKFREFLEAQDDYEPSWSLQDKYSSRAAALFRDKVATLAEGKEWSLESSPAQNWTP
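system = rat Arfgap1 catalytic domain, aa 1-136 | technique = FP, GDP Alexa 633 tracer displaced from anti-GDP antibody, 620/688 nm | compound = one concentration, 16.5 µM, DMSO 1.26% | medium = HEPES-based buffer, pH 7.5 | timing = compound-enzyme preincubation 20 min, reaction 120 min, detection 60 min, 25 °C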
Calb FLC = C. albicans growth inhibition with fluconazole, primary screen, CaCi-2 strain, Alamar Blue fluorescence; C. albicans CaCi-2 + fluconazole, 48 h; growth inhibition, % (concentration not given with the values); actives 0.57% (n = 300,000); AID 1979, 2009;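 active = growth inhibition above about 58% in most replicates, limit read from the data, passing the limit was not always enough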;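 note: all wells also contain fluconazole at 8 µg/ml as a sub-toxic cotreatment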
IMP-1 inh-2 = IMP-1 metallo-beta-lactamase inhibitors, confirmation, selectivity assay for selective VIM-2 inhibitor project, biochemical, epi-absorbance readout, triplicate; shares compounds with VIM-2 inhibitor; purified IMP-1, nitrocefin hydrolysis, epi-absorbance fluorescence; inhibition, % at 5.6 µM; 1,300 tested, under 10 active; call rule not given here
VIM-2 FRET inh = VIM-2 inhibitors in FRET format, confirmation, artefact control for selective VIM-2 inhibitor project, biochemical, epi-absorbance artifact exclusion | purified VIM-2, CCF2 FRET substrate hydrolysis | shares compounds with VIM-2 inhibitor | actives 23% (n = 1,300) | inhibition, % at 5.6 µM;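 active = inhibition above the mean of all tested compounds plus 3 SD, cut at about 19% in these data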
TEM-1 inh = TEM-1 serine beta-lactamase inhibitors, counter-screen for VIM-2 inhibitor project, biochemical, epi-absorbance, HTS | shares compounds with VIM-2 inhibitor | Purified TEM-1, nitrocefin hydrolysis, epi-absorbance fluorescence | inhibition, % at 5.6 µM | actives 3% (n = 1,300) | AID 1866, 2009;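 active = inhibition above that campaign's mean inhibition plus 3 SD, cut at about 0.46% in these data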
Target sequence (P62593 whole entry, looked up): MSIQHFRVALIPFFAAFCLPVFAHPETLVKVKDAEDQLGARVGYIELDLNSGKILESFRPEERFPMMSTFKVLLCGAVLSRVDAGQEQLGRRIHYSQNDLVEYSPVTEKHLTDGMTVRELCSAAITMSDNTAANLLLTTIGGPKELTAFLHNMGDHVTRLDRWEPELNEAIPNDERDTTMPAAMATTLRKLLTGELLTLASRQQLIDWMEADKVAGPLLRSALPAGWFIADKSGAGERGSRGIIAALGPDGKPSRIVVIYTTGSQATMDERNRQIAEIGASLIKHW
VIM-2 confirm 2 = VIM-2 metallo-beta-lactamase inhibitors, confirmation, biochemical, epi-absorbance, hits shared with IMP-1 screen; purified VIM-2, nitrocefin hydrolysis; inhibition, % at 5.6 µM; AID 2187, 2009; shares compounds with VIM-2 inhibitor; actives 96% (n = 1,300);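 active = inhibition of the VIM-2 beta-lactamase enzyme above about 11% from the earlier first-round screen, limit read from the data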
Of the large screens only hits and unclear results are named; the others gave an inactive call (follow-up assays come after a bar, where shown).

Cc1nn(CC(=O)NCCCN2CCC(N3CCCCC3)CC2)c(=O)c2cc(-c3ccccc3)nn12	VIM-2 inhibitor 22 | IMP-1 inh-2 inactive | VIM-2 FRET inh inactive | TEM-1 inh inactive | VIM-2 confirm 2 37
Cn1c2ccccc2c2nnc(SCC(=O)Nc3cccc(O)c3)nc21	VIM-2 inhibitor 20 | IMP-1 inh-2 inactive | VIM-2 FRET inh inactive | TEM-1 inh inactive | VIM-2 confirm 2 27
Cn1c(C(=O)NCCCN2CCCCCC2)cc2c(=O)n(C)c3ccccc3c21	VIM-2 inhibitor 22.4 (no result: Calb FLC) | IMP-1 inh-2 inactive | VIM-2 FRET inh inactive | TEM-1 inh inactive | VIM-2 confirm 2 28.8
CCOc1ccc(C(=O)Nc2ccc(N3CCN(C)CC3)cc2)cc1[N+](=O)[O-]	VIM-2 inhibitor 30.1 | IMP-1 inh-2 inactive | VIM-2 FRET inh inactive | TEM-1 inh inactive | VIM-2 confirm 2 58.3
COC(=O)c1cc(=O)n(Cc2ccco2)c(=Nc2ccccc2)s1	none (no result: IMP-1 inh-1, PHOSPHO1 block, VIM-2 inhibitor, Calb FLC)
Cc1ccc(-c2cc(NC(=O)Cc3c(C)[nH]c4ccccc34)ccc2Nc2cccnc2)cc1	none (no result: IMP-1 inh-1, PHOSPHO1 block, VIM-2 inhibitor, Calb FLC)
CCn1c2ccccc2c2nnc(SCc3ccccc3)nc21	none
CN1CCN(CCNC(=O)c2cc3c(=O)n(C)c4ccccc4c3n2C)CC1	VIM-2 inhibitor 21.4 | IMP-1 inh-2 inactive | VIM-2 FRET inh inactive | TEM-1 inh inactive | VIM-2 confirm 2 32.6
C=CCn1c(C(c2ccccc2)c2ccccc2)n[nH]c1=S	none
CCCCn1c2ccc(C)cc2c2nnc(SCCN3CCCCC3)nc21	VIM-2 inhibitor 22 | IMP-1 inh-2 inactive | VIM-2 FRET inh inactive | TEM-1 inh inactive | VIM-2 confirm 2 33
Cc1nn(C)cc1/C=C/C(=O)c1ccccc1	none
Cc1cc(N2CCN(CC(C)(C)O)C[C@H]2C)ccc1N1CCN(CC(C)(C)O)[C@@H](C)C1	none (no result: IMP-1 inh-1, PHOSPHO1 block, VIM-2 inhibitor, Calb FLC)
COc1cc(Nc2cc(C)nc3nc(C)nn23)cc(OC)c1OC	VIM-2 inhibitor 12.7 | IMP-1 inh-2 inactive | VIM-2 FRET inh inactive | TEM-1 inh inactive | VIM-2 confirm 2 32.9
Cc1c(CCC(=O)NCCCCCC(=O)O)c(=O)oc2c(C)c3oc4c(c3cc12)CCCC4	none (no result: PHOSPHO1 block)
COc1ccc(Nc2cc(C)nc3nc(C)nn23)cc1Cl	VIM-2 inhibitor 18.6 | IMP-1 inh-2 inactive | VIM-2 FRET inh inactive | TEM-1 inh inactive | VIM-2 confirm 2 29.1
Cc1ccc(/C=c2\sc3nc(-c4cccnc4)nn3c2=O)cc1	VIM-2 inhibitor 56.3 | IMP-1 inh-2 inactive | VIM-2 FRET inh 64.7 | TEM-1 inh inactive | VIM-2 confirm 2 59.9
CCN1CCN(C(=O)Cn2nc(-c3ccc(Cl)cc3)ccc2=O)CC1	VIM-2 inhibitor 23 | IMP-1 inh-2 inactive | VIM-2 FRET inh inactive | TEM-1 inh inactive | VIM-2 confirm 2 27
Cc1c(C)c2ccc(OCC(=O)NC3CCN(Cc4ccccc4)CC3)c(C)c2oc1=O	VIM-2 inhibitor 21.2 | IMP-1 inh-2 inactive | VIM-2 FRET inh inactive | TEM-1 inh inactive | VIM-2 confirm 2 31.0
N#Cc1cc2c(=O)n3ccccc3nc2n(CCCn2ccnc2)c1=N	VIM-2 inhibitor 45 | IMP-1 inh-2 inactive | VIM-2 FRET inh inactive | TEM-1 inh inactive | VIM-2 confirm 2 78
